In ChEMBL document CHEMBL1141756, “3-Nitropropionic acid (3-NPA), a potent antimycobacterial agent from endophytic fungi: is 3-NPA in some plants produced by endophytes?” (J Nat Prod, 2005):
Converted amounts (≈) assume the structure as drawn. Structures can show the parent of a compound that is named as a salt. The source made the active and inactive calls. The rule behind the calls is not given here.

Columns and labels:
NCI-H187 [1] = assay: Cytotoxicity against human NCI-H187 cells at 167.9 uM; type: functional, cell-based
Summary of the method: (§1)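 BC, KB and NCI-H187 cells tested at 167.9 µM using the Skehan colorimetric cytotoxicity method; ellipticine reference.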

KB [2] = assay: Cytotoxicity against human KB cells at 167.9 uM; type: functional, cell-based; summary of the method: as §1
BC = assay: Cytotoxicity against human BC cells at 167.9 uM; type: functional, cell-based; summary of the method: as §1
[3] = system: Mycobacterium tuberculosis; assay: Antimycobacterial activity against Mycobacterium tuberculosis H37Ra by microplate alamar blue assay; type: functional
Summary of the method: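 MABA against M. tuberculosis H37Ra grown in Middlebrook 7H9 broth; MIC read. Isoniazid and kanamycin sulfate run as reference drugs in the same experiment as samples.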

Vero [4] = assay: Cytotoxicity against african green monkey Vero cells at 419.8 uM; type: functional, cell-based; conditions: Chlorocebus sabaeus
Summary of the method: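 Vero cells tested at 419.8 µM using the Skehan colorimetric cytotoxicity method; ellipticine reference.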

[5] = Cytotoxicity against human BC cells; type: functional, cell-based
Summary of the method: (§2)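 Colorimetric cytotoxicity method (Skehan) on Vero, KB, NCI-H187 (small-cell lung cancer) and BC (breast cancer) cells; IC50 derived; ellipticine as reference compound.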

Vero [6] = assay: Cytotoxicity against african green monkey Vero cells; type: functional, cell-based; conditions: Chlorocebus sabaeus; summary of the method: as §2
NCI-H187 [7] = assay: Cytotoxicity against human NCI-H187 cells; type: functional, cell-based; summary of the method: as §2
KB [8] = assay: Cytotoxicity against human KB cells; type: functional, cell-based; summary of the method: as §2

With `O=C(O)CC[N+](=O)[O-]` the Activity (NCI-H187 [1]) was “inactive”, the Activity (KB [2]) was “inactive” and the Activity (BC) was “inactive”. For the same compound, the MIC [3] was 3.3 µM (≈ 0.393 µg/mL) and the Activity (Vero [4]) was “inactive”.
Compound `Cc1c2ccncc2c(C)c2c1[nH]c1ccccc12` [ELLIPTECINE] has an IC50 [5] of 800 nM, an IC50 (Vero [6]) of 800 nM and an IC50 (NCI-H187 [7]) of 800 nM. It also gave an IC50 (KB [8]) of 800 nM.
In the case of `NNC(=O)c1ccncc1` [ISONIAZID], the MIC [3] is reported as 0.29 µM (≈ 0.0398 µg/mL).
For `NC[C@H]1O[C@H](O[C@H]2[C@H](O)[C@@H](O[C@H]3O[C@H](CO)[C@@H](O)[C@H](N)[C@H]3O)[C@H](N)C[C@@H]2N)[C@H](O)[C@@H](O)[C@@H]1O` [KANAMYCIN SULFATE], the MIC [3] was 3.4 µM.
